For 54 compounds, IC50 results are on record in ChEMBL document CHEMBL1143197, “Neural networks as valuable tools to differentiate between sesquiterpene lactones' inhibitory activity on serotonin release and on NF-kappaB” (J Med Chem, 2008).

This assay relates to Platelet. The assay can be described thus: Inhibition of serotonin release in bovine platelets. Type of assay: functional, cell-based. Particulars: Bos taurus. The essentials: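 Bovine platelets loaded with [14C]serotonin by incubating cattle venous blood, taken up by active transport. Platelet-rich plasma prepared at a standard platelet concentration by centrifugation and dilution, then preincubated with the sesquiterpene lactones. Adenosine diphosphate added to trigger aggregation and degranulation. Reaction stopped after 6 min with ice-cold acetylsalicylic acid. Released serotonin monitored and IC50 determined.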

As a reminder, the IC50 is the concentration that inhibits the measured activity by half.

For `C=C1CC[C@@H](O)[C@]2(C)CC[C@@H]3[C@H](OC(=O)[C@H]3C)[C@@H]12`, the IC50 is > 210 µM.

Compound `C=C1C(=O)O[C@H]2[C@H]1[C@H](OC(=O)[C@@]1(C)O[C@H]1C)[C@@H](OC(C)=O)/C(C(=O)OC)=C\CC[C@@]1(C)O[C@H]21` [ENHYDRIN] had an IC50 of 8.76 µM. To `C=C1C(=O)O[C@@H]2[C@H]3C(C)=CC[C@@H](O)[C@]3(C)CC[C@@H]12` [SANTAMARIN] belongs 84.9 µM; to `C=C1C(=O)O[C@@H]2[C@H]1CC[C@H](C)[C@]1(O)CCC(=O)[C@@]21C` [CORONOPILIN], 249 µM.

Regarding `C=C1C(=O)O[C@@H]2C/C(C=O)=C/CC/C(C)=C/[C@@H](O)[C@H]12` [SCHKUHRIOLIDE], the midpoint of inhibition, the IC50, lay at 278 µM. The IC50 values of the last two compounds are within 1.5-fold of each other. Compound `C=C1C(=O)O[C@@H]2/C=C(\CO)CC/C=C(\C)C[C@H](O)[C@@H]12` [SALONITENOLIDE] gave an IC50 of 10.2 µM. Take `C=C1C(=O)O[C@@H]2[C@H]1[C@@H](OC(C)=O)C[C@H](C)[C@@H]1CCC(=O)[C@@]21C` [CONFERTIFLORIN]: the IC50 was determined as 8.88 µM.

As for `C=C1C(=O)O[C@@H]2C[C@@]3(C)CCCC(=C)[C@@H]3C[C@H]12` [ISOALANTOLACTONE], the IC50 was > 516 µM. `C=C(C(=O)O[C@@H]1C[C@@]2(C)[C@H](O)CC=C(C)[C@@H]2[C@H]2OC(=O)C(=C)[C@@H]21)C(C)O` (some centres undefined) had an IC50 of 26.7 µM.

On to `C=C1C(=O)O[C@@H]2[C@H]1CC[C@H](C)[C@]1(CCC(=O)O1)[C@@]2(C)O` [PSILOSTACHYIN A], for which the IC50 came out at 44.1 µM. Then `C=C1C(=O)O[C@H]2CC(=C)[C@@H](O)CC/C(C)=C/[C@@H](O)[C@H]12` [TATRIDIN B], with 27 µM. Then `C=C1C(=O)O[C@@H]2C3=C(C)CC[C@@H](O)[C@]3(C)C[C@@H](OC(=O)C3(C)OC3C)[C@@H]12` (stereo partly drawn) [1BETA-HYDROXY-8BETA-EPOXYANGELOYLOXYARBUSCULIN B], with 6.66 µM; and `CC1=C2[C@H]3OC(=O)[C@@H](C)[C@@H]3CC[C@@]2(C)C=CC1=O` [SANTONIN], with > 568 µM.

`C=C1[C@@H](O)C[C@@H]2[C@H](OC(=O)[C@H]2C)[C@H]2[C@H](C)C(=O)C[C@@H]12`: the IC50 was > 454 µM. Take `C=C1C(=O)O[C@H]2[C@H]1CC[C@@](C)(O)[C@]13O[C@H]1[C@H]1O[C@@]1(C)[C@H]23` [ARTECANIN]: the IC50 is > 135 µM. In turn, `C=C1C(=O)O[C@@H]2C[C@H](C)[C@@H]3[C@@H](O)CC(=O)[C@@]3(C)C[C@H]12` [BURRODIN] displayed an IC50 of 251 µM. With `C=C1C[C@@H](O)[C@@H]2[C@H](OC(=O)[C@H]2C)[C@H]2[C@H](C)[C@@H](O)C[C@@H]12`, the 50% inhibitory concentration (IC50) is > 488 µM.

In the case of `C=C1C(=O)O[C@@H]2[C@H]3O[C@]3(C)CCC[C@H](C)CC[C@@H]12`, the IC50 stood at 40.6 µM. To `C=C(C(=O)O)[C@@H]1CC[C@@]2(C)CCC[C@@](C)(O)[C@@H]2C1` [ILICIC ACID] belongs > 614 µM; to `C=C1C(=O)O[C@@H]2/C=C(\CO)CC/C=C(\CO)C[C@H](OC(=O)C(C)C)[C@@H]12` [ALATOLIDE], 5.77 µM.

With `C[C@@H]1C[C@@H]2OC(=O)[C@]3(C)[C@H]2[C@@H](OC3(C)O)[C@]2(C)C(=O)C=C[C@@H]12` (some centres undefined) [TENULIN], the midpoint of inhibition, the IC50, lay at 361 µM. This IC50 lies about 63-fold higher than the previous one. Then `C=C1C(=O)O[C@H]2[C@H]1[C@@H](OC(=O)[C@]1(C)CO1)CC(=C)[C@@H]1C[C@H](O)[C@]3(CO3)[C@H]21` [REPIN], with 9.24 µM. As to `C=C1C(=O)O[C@H]2[C@H]1[C@@H](O)CC(=C)[C@@H]1CC(=O)[C@@H](C)[C@H]21` [GROSSHEIMIN], the IC50 came to 22.2 µM.

In turn, `C=C1C(=O)O[C@H]2C[C@H](C)[C@@H]3CC(=O)C(C)=C3C[C@H]12` [XERANTOLIDE] gave an IC50 of 101 µM. To `C=C1C(=O)O[C@H]2[C@H]1[C@H](OC(=O)C1(C)OC1C)C[C@@]1(C)[C@H](O)C[C@H]3O[C@@]3(C)[C@H]21` (some centres undefined) belongs 17.7 µM; to `C/C1=C\CC[C@@]2(C)O[C@@H]2[C@H]2OC(=O)[C@@H](C)[C@@H]2CC1` [11BETA,13-DIHYDRO-PARTHENOLIDE], > 400 µM; to `C=C1C(=O)O[C@H]2C[C@@H](C)[C@@H]3C=CC(=O)[C@@]3(C)[C@H](OC(C)=O)[C@H]12` [LINIFOLIN A], 11.4 µM.

Consider `C=C1C(=O)O[C@H]2[C@H]1[C@H](OC(=O)C1(C)OC1C)C[C@@]1(C)[C@H](O)CC=C(C)[C@H]21` (some centres undefined), for which it took 7.09 µM to reach half-maximal inhibition (IC50). The compound `C=C1C(=O)O[C@@H]2C[C@@H](C)[C@@H]3C=CC(=O)[C@@]3(C)[C@@H](O)[C@H]12` [HELENALIN] gave an IC50 of 4.28 µM.

Compound `C=C1C(=O)O[C@H]2C[C@H](C)[C@@H]3C(OC(C)=O)CC(OC(C)=O)[C@@]3(C)[C@@H](O)[C@H]12` (some centres undefined) [INUCHINENOLIDE C] came in with an IC50 of 33.5 µM. To `C=C1CC[C@@H](O)[C@]2(C)CC[C@H]3C(=C)C(=O)O[C@@H]3[C@@H]12` [REYNOSIN] belongs 271 µM; to `C=C1C(=O)O[C@@H]2/C=C(/CO)CC[C@H](OCC)C3=C[C@@H](OC3=O)[C@@H]12` [CINERENIN], 3.52 µM.

As to `C=C1C(=O)O[C@H]2[C@H]1[C@H](OC(=O)C(C)(O)C(C)O)C[C@@]1(C)[C@H](O)CCC(=C)[C@H]21` (some centres undefined), the IC50 worked out at 9.52 µM. Then `C=C(C)C(=O)O[C@@H]1C[C@@H](OC(C)=O)C(=O)CC[C@]2(C)O[C@H]2[C@@H]2OC(=O)C(COC(C)=O)=C21` [GLAUCOLIDE A], with 20.9 µM; and `C=C1C(=O)O[C@@H]2C[C@@]3(C)CCCC(=C)[C@]3(O)C[C@H]12` [TELEKIN], with > 564 µM; and `C=C1C(=O)O[C@@H]2/C=C(\C)[C@@H]3O[C@@H]3/C=C(/C(=O)OC)[C@H](O)[C@@H](OC(=O)[C@]3(C)O[C@@H]3C)[C@@H]12` [MELAMPODIN A], with 4.68 µM.

The compound `C=C1C(=O)O[C@H]2/C=C(\C)[C@@H](OC(C)=O)C/C=C(\C)C[C@@H](OC(=O)C3(C)OC3C)[C@@H]12` (some centres undefined) [URSINIOLIDE A] showed an IC50 of 1.78 µM. Then `C=C1C(=O)O[C@@H]2C[C@@]3(C)C[C@@H](O)[C@H](O)C(=C)[C@@H]3C[C@H]12` [PULCHELLIN C], with > 416 µM; and `C=C1C(=O)O[C@@H]2C3O[C@]3(C)CC/C=C(\C)CC[C@@H]12` (some centres undefined), with 3.03 µM. Take `C=C1C(=O)O[C@@H]2/C=C(\C)CC[C@H]3O[C@]3(C)CC[C@@H]12` [1,10-EPOXYCOSTUNOLIDE]: the IC50 was 121 µM.

In turn, `C=C1C(=O)O[C@@H]2[C@H]3C(=C)[C@@H](O)C[C@H]3C(=C)C[C@H](OC(=O)[C@@]3(C)CO3)[C@@H]12` displayed an IC50 of 6.32 µM.

In the case of `C=C1C(=O)O[C@H]2C[C@@H](C)[C@@H]3CCC(=O)[C@@]3(C)[C@H](O)[C@H]12`, the IC50 was 60.1 µM. To `C[C@@H]1C(=O)O[C@H]2[C@H]1CC[C@@]1(C)O[C@@H]1CC[C@@]1(C)O[C@H]21` belongs > 413 µM. To `C=C1C(=O)O[C@H]2[C@H]1[C@@H](OC(=O)/C(=C/CO)CO)C/C(C)=C/CC[C@@]1(C)O[C@H]21` [STIZOLICIN] belongs 5.82 µM; to `C=C(C(=O)OC)[C@@H]1CC[C@@]2(C)CCC[C@@](C)(O)[C@@H]2C1` [VACHANIC ACID METHYLESTER], 201 µM; to `C=C1C(=O)O[C@@H]2/C=C(/COC(C)=O)CC[C@H](OCC)C3=C[C@@H](OC3=O)[C@@H]12` [CINERENIN ACETATE], 2.04 µM. As for `C=C1C(=O)O[C@@H]2[C@H]1CC[C@H](C)[C@]1(O)C=CC(=O)[C@@]21C` [PARTHENIN], the midpoint of inhibition, the IC50, lay at 129 µM. To `C=C1C(=O)O[C@H]2/C=C(\C)[C@@H](OC(C)=O)C/C=C(\C)C[C@@H](OC(=O)C(C)(O)C(C)OC(C)=O)[C@@H]12` (some centres undefined) [URSINIOLIDE B] belongs 5.3 µM; to `CC1=CC[C@@H](O)[C@]2(C)CC[C@@H]3[C@H](OC(=O)[C@H]3C)[C@@H]12`, > 200 µM; to `C=C1C(=O)O[C@@H]2/C=C(\CO)CC/C=C(\C)C[C@H](OC(=O)C(=C)[C@H](O)CO)[C@@H]12` [CNICIN], 3.52 µM. To `C=C1C(=O)O[C@@H]2C[C@@]3(C)[C@H](O)CCC(=C)[C@@H]3C[C@H]12` [ASPERILIN] belongs 57.6 µM. `C=C1C(=O)O[C@H]2C[C@@H](C)[C@@H]3C[C@@H](O)[C@H](O)[C@@]3(C)[C@H](O)[C@H]12` [GEIGERININ]: it took 73.4 µM to reach half-maximal inhibition (IC50). This IC50 and that of the compound before are within 1.5-fold of each other. Then `C=C1C(=O)O[C@H]2[C@H]1[C@@H](OC(=O)[C@](C)(O)CCl)CC(=C)[C@@H]1C[C@H](O)[C@](O)(CCl)[C@H]21` [CENTAUREPENSIN], with 6.06 µM. To `C=C1C(=O)O[C@H]2[C@H]1[C@H](OC(=O)C1(C)OC1C)C[C@@]1(C)[C@H](O)CCC(=C)[C@H]21` (some centres undefined) belongs 10.1 µM.
